# Measured values published in ChEMBL document CHEMBL4373727, “Thienopyrimidinone Derivatives That Inhibit Bacterial tRNA (Guanine37-N1)-Methyltransferase (TrmD) by Restructuring the Active Site with a Tyrosine-Flipping Mechanism” (J Med Chem, 2019).
# Calls of active or inactive are those of the source. Unless noted, no cut-off for these calls is given here.
# Tests used:
# [1] = target: T1, tRNA (guanine-N(1)-)-methyltransferase (Pseudomonas aeruginosa (strain ATCC 15692 / DSM 22644 / CIP 104116 / JCM14847 / LMG 12228 / 1C / PRS 101 / PAO1), UniProt Q9HXQ1); assay: (§1) Inhibition of Pseudomonas aeruginosa tRNA (guanine(37)-N1)-methyltransferase (Leu5 to Asp25 residues) expressed in Escherichia coli BL21 (DE3) Rosetta T1R cells assessed as reduction in S-adenosyl-L-homocysteine production preincubated for 15 mins followed by 1.5 uM of tRNALeu(CAG) substrate and SAM addition and measured after 45 mins by MTase-Glo assay
# T1 sequence (Q9HXQ1 whole entry): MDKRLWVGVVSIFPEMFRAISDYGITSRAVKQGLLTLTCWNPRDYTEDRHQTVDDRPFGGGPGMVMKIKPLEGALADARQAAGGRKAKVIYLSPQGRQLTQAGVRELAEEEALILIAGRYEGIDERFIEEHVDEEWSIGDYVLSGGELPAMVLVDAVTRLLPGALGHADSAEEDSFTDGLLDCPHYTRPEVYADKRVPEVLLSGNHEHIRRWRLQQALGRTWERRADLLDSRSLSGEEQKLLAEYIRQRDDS
# In short: (§2)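 MTase-Glo luminescence assay. 8 nM TrmD preincubated 15 min at ambient temperature with serially diluted inhibitor (0–500 μM) in 50 mM Tris-HCl pH 8.0, 80 mM NaCl, 1 mM MgCl2, 0.5 mM DTT, 0.01% Triton X-100. Reaction with 2 μM SAM and tRNALeu(CAG), 45 min at 37 °C. Detection 30 min in the dark, SAH read against a standard curve. IC50 by nonlinear regression. Two independent experiments in duplicate.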
# [2] = tested on: Streptococcus pneumoniae; assay: Antibacterial activity against Streptococcus pneumoniae ATCC 49619 incubated for 24 hrs by serial broth microdilution method; type: functional
# In short: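 Cultured in MH medium plus 3% defibrinated sheep blood at 37 °C, 5% CO2. Log-phase inoculum ~5×10^5 cells/mL was exposed to serial compound dilutions for 24 h. MIC50/MIC90 are relative to drug-free controls. Two independent experiments in duplicate.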
# [3] = tested on: Enterococcus faecalis; assay: Antibacterial activity against Enterococcus faecalis ATCC 51299 incubated for 24 hrs by serial broth microdilution method; type: functional, organism-based
# In short: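 Broth microdilution in brain heart infusion broth, ~5×10^5 cells/mL log-phase inoculum, serial compound dilutions, 24 h at 37 °C, OD600 read-out. MIC50/MIC90 are the concentrations giving 50%/90% growth inhibition relative to drug-free controls. Two independent experiments in duplicate.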
# [4] = tested on: Mycobacterium tuberculosis; assay: Antibacterial activity against Mycobacterium tuberculosis ATCC 27294 at 100 uM incubated for 7 days; type: functional, organism-based
# [5] = tested on: Pseudomonas aeruginosa; assay: Antibacterial activity against Pseudomonas aeruginosa PA14 incubated for 24 hrs by serial broth microdilution method; type: functional, organism-based
# In short: (§3)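 Log-phase cultures from four colonies grown overnight at 37 °C, inoculated at ~5×10^5 cells/mL in cation-adjusted Mueller–Hinton broth with serially diluted compound. Grown 24 h at 37 °C, then OD600 read. MIC50/MIC90 are the concentrations giving 50%/90% growth inhibition relative to drug-free controls. Two independent experiments in duplicate.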
# [6] = tested on: Mycolicibacterium smegmatis; assay: Antibacterial activity against Mycolicibacterium smegmatis MC2 155 at 100 uM incubated for 24 hrs; type: functional, organism-based
# In short: (§4)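 Single-concentration growth screen: 100 μM test compound with log-phase bacteria at about 5×10^5 cells/mL. Incubation 24 h at 37 °C. Growth read by OD600 and given as percent of untreated control. MRSA was grown in cation-adjusted Mueller–Hinton broth. M. smegmatis was grown in complete Middlebrook 7H9. Ampicillin and kanamycin served as positive controls.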
# [7] = tested on: Escherichia coli; assay: Antibacterial activity against Escherichia coli BW25113 incubated for 24 hrs by serial broth microdilution method; type: functional, organism-based; in short: as §3
# [8] = tested on: Klebsiella pneumoniae; assay: Antibacterial activity against Klebsiella pneumoniae ATCC 13883 incubated for 24 hrs by serial broth microdilution method; type: functional, organism-based; in short: as §3
# [9] = tested on: Erythrocyte; assay: Hemolytic activity in human RBC at 100 uM measured after 1 hr; type: ADME, cell-based
# In short: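 Fresh human RBCs were PBS-washed and resuspended to OD600 24, then mixed 1:1 by volume with compound serially diluted in PBS. Incubated 1 h at 37 °C without shaking and centrifuged at 1000g for 15 min. Triton X-100 served as positive control. Run in triplicate.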
# [10] = tested on: Staphylococcus aureus; assay: Antibacterial activity against methicillin-resistant Staphylococcus aureus ATCC 43300 incubated for 24 hrs by serial broth microdilution method; type: functional
# In short: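 Growth read by OD600. MRSA in cation-adjusted Mueller–Hinton broth, M. smegmatis in complete 7H9. MIC50 and MIC90 are 50% and 90% growth inhibition versus drug-free controls. Two independent experiments, each in duplicate.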
# [11] = tested on: Salmonella enteritidis; assay: Antibacterial activity against Salmonella enteritidis ATCC 13076 incubated for 24 hrs by serial broth microdilution method; type: functional; conditions: Salmonella enterica subsp. enterica serovar Enteritidis; in short: as §3
# [12] = tested on: Streptococcus pneumoniae; assay: Antibacterial activity against Streptococcus pneumoniae ATCC 49619 at 100 uM incubated for 24 hrs; type: functional, organism-based
# In short: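 Single 100 μM screen in MH medium with 3% defibrinated sheep blood at 37 °C under 5% CO2, ~5×10^5 cells/mL, 24 h.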
# [13] = tested on: Staphylococcus aureus; assay: Antibacterial activity against methicillin-resistant Staphylococcus aureus ATCC 43300 at 100 uM incubated for 24 hrs; type: functional, organism-based; in short: as §4
# [14] = tested on: Enterococcus faecalis; assay: Antibacterial activity against Enterococcus faecalis ATCC 51299 at 100 uM incubated for 24 hrs; type: functional, organism-based
# In short: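 Single-concentration screen in brain heart infusion broth. Log-phase cells at ~5×10^5 cells/mL were grown with 100 μM compound for 24 h at 37 °C. Growth was read as OD600 and expressed as a percentage of untreated wells. DMSO and blank controls were included.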
# [15] = tested on: Acinetobacter baumannii; assay: Antibacterial activity against Acinetobacter baumannii ATCC 17961 incubated for 24 hrs by serial broth microdilution method; type: functional; in short: as §3
# [16] = target: T2, tRNA (guanine-N(1)-)-methyltransferase (Pseudomonas aeruginosa (strain ATCC 15692 / DSM 22644 / CIP 104116 / JCM14847 / LMG 12228 / 1C / PRS 101 / PAO1)) (UniProt Q9HXQ1); assay: Binding affinity to Pseudomonas aeruginosa tRNA (guanine(37)-N1)-methyltransferase (Leu5 to Asp25 residues) expressed in Escherichia coli BL21 (DE3) Rosetta T1R cells assessed as thermal stabilization of protein by measuring change in melting temperature at 0.1 mM by SYPRO orange based thermal shift assay
# T2 sequence (whole entry): T1 sequence (Q9HXQ1 whole entry)
# In short: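 Thermal shift: 4 μM TrmD with 5× SYPRO Orange and ligand in 50 mM Tris-HCl pH 8, 150 mM NaCl, 1 mM MgCl2, 1 mM DTT, 0.05% Tween-20. Buffer-only control. Heated from 25 to 95 °C in a real-time PCR instrument, and Tm taken as the unfolding midpoint. Ligand levels: SAH 2 mM, inhibitors 0.1 mM.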
# [17] = target: T2, tRNA (guanine-N(1)-)-methyltransferase (Pseudomonas aeruginosa (strain ATCC 15692 / DSM 22644 / CIP 104116 / JCM14847 / LMG 12228 / 1C / PRS 101 / PAO1)); assay: as §1, with “production up to 50 uM” for “production”; in short: as §2
SMILES,IC50 [1] [nM],Activity [2],Activity [3],Activity [4],Activity [5],Activity [6],Activity [7],Activity [8],Activity [9],Activity [10],Activity [11],Activity [12],Activity [13],Activity [14],Activity [15],ΔTm [16] [°C],inhibition [17]
Cl.NCCCCCCCNCc1ccc(CNC(=O)c2csc3nc[nH]c(=O)c23)cc1,140,inactive,inactive,inactive,inactive,inactive,inactive,inactive,Non-Toxic,inactive,inactive,inactive,inactive,inactive,inactive,,
CCCCCCOc1ncnc2scc(C(=O)NCc3ccc(CNCc4ccccc4)cc3)c12,,,,,,,,,,,,,,,,1 to 2,inactive
Cl.NCCCCCNCc1ccc(CNC(=O)c2csc3nc[nH]c(=O)c23)cc1,110,inactive,inactive,inactive,inactive,inactive,inactive,inactive,Non-Toxic,inactive,inactive,inactive,inactive,inactive,inactive,,
